Laboratory results as given in publication PMC7004521 (Cancer Science, 2019).

Experiment: Adverse events suspected to be study drug related, phase 1 study
Assay type: in vivo, human
How it was run: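 Adult patients with advanced solid tumours and confirmed MET dysregulation took oral capsules twice daily from 100 up to 600 mg in escalation, or 400 mg bid tablets, in 28-day cycles. Expansion was 600 mg bid capsules, with a switch to 400 mg bid tablets allowed. Patients were included if they had ≥1 dose and ≥1 valid post-baseline safety assessment. Events were graded by CTCAE v4.0.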

[1] = drug-related, all escalation N=38
[2] = drug-related, all expansions RP2D N=38
[3] = drug-related, escalation 400 mg bid tablet n=5
[4] = drug-related, escalation 450 mg bid n=9
[5] = drug-related, escalation 600 mg bid n=8

CNC(=O)c1ccc(-c2cnc3ncc(Cc4ccc5ncccc5c4)n3n2)cc1F [capmatinib]
tolerability (across all explored doses): well tolerated
ALT increased, all grades [1]: 3 (8) n (%)
ALT increased, grade 3/4 [1]: 2 (5) n (%)
AST increased, all grades [1]: 5 (13) n (%)
AST increased, grade 3/4 [1]: 1 (3) n (%)
Amylase increased, all grades [1]: 2 (5) n (%)
Amylase increased, grade 3/4 [1]: 1 (3) n (%)
Asthenia, all grades [1]: 6 (16) n (%)
Asthenia, grade 3/4 [1]: 0 n (%)
Blood bilirubin increased, all grades [1]: 4 (11) n (%)
Blood bilirubin increased, grade 3/4 [1]: 1 (3) n (%)
Blood creatinine increased, all grades [1]: 2 (5) n (%)
Blood creatinine increased, grade 3/4 [1]: 0 n (%)
Constipation, all grades [1]: 3 (8) n (%)
Constipation, grade 3/4 [1]: 0 n (%)
Decreased appetite, all grades [1]: 11 (29) n (%)
Diarrhea, all grades [1]: 5 (13) n (%)
Diarrhea, grade 3/4 [1]: 0 n (%)
Dizziness, all grades [1]: 1 (3) n (%)
Dizziness, grade 3/4 [1]: 0 n (%)
Dyspepsia, all grades [1]: 1 (3) n (%)
Dyspepsia, grade 3/4 [1]: 0 n (%)
Fatigue, all grades [1]: 10 (26) n (%)
Fatigue, grade 3/4 [1]: 3 (8) n (%)
Headache, all grades [1]: 2 (5) n (%)
Headache, grade 3/4 [1]: 0 n (%)
Hypoalbuminemia, all grades [1]: 6 (16) n (%)
Hypoalbuminemia, grade 3/4 [1]: 1 (3) n (%)
Hypophagia, all grades [1]: 2 (5) n (%)
Hypophagia, grade 3/4 [1]: 2 (5) n (%)
Lipase increased, all grades [1]: 1 (3) n (%)
Lipase increased, grade 3/4 [1]: 1 (3) n (%)
Maculo‐papular rash, all grades [1]: 1 (3) n (%)
Maculo‐papular rash, grade 3/4 [1]: 0 n (%)
Myalgia, all grades [1]: 2 (5) n (%)
Myalgia, grade 3/4 [1]: 0 n (%)
Nausea, all grades [1]: 12 (32) n (%)
Nausea, grade 3/4 [1]: 0 n (%)
Odynophagia, all grades [1]: 2 (5) n (%)
Odynophagia, grade 3/4 [1]: 0 n (%)
Peripheral edema, all grades [1]: 8 (21) n (%)
Peripheral edema, grade 3/4 [1]: 1 (3) n (%)
Pyrexia, all grades [1]: 2 (5) n (%)
Pyrexia, grade 3/4 [1]: 0 n (%)
Stomatitis, all grades [1]: 2 (5) n (%)
Stomatitis, grade 3/4 [1]: 0 n (%)
Thrombocytopenia, all grades [1]: 1 (3) n (%)
Thrombocytopenia, grade 3/4 [1]: 0 n (%)
Total protein decreased, all grades [1]: 2 (5) n (%)
Total protein decreased, grade 3/4 [1]: 0 n (%)
Upper abdominal pain, all grades [1]: 2 (5) n (%)
Upper abdominal pain, grade 3/4 [1]: 0 n (%)
Vomiting, all grades [1]: 11 (29) n (%)
Vomiting, grade 3/4 [1]: 0 n (%)
ALT increased, all grades [2]: 2 (5) n (%)
ALT increased, grade 3/4 [2]: 2 (5) n (%)
AST increased, all grades [2]: 4 (11) n (%)
Amylase increased, all grades [2]: 0 n (%)
Amylase increased, grade 3/4 [2]: 0 n (%)
Asthenia, all grades [2]: 2 (5) n (%)
Asthenia, grade 3/4 [2]: 0 n (%)
Blood bilirubin increased, all grades [2]: 0 n (%)
Blood bilirubin increased, grade 3/4 [2]: 0 n (%)
Blood creatinine increased, all grades [2]: 2 (5) n (%)
Blood creatinine increased, grade 3/4 [2]: 1 (3) n (%)
Constipation, all grades [2]: 1 (3) n (%)
Constipation, grade 3/4 [2]: 0 n (%)
Decreased appetite, all grades [2]: 4 (11) n (%)
Decreased appetite, grade 3/4 [2]: 0 n (%)
Diarrhea, all grades [2]: 7 (18) n (%)
Diarrhea, grade 3/4 [2]: 0 n (%)
Dizziness, all grades [2]: 2 (5) n (%)
Dizziness, grade 3/4 [2]: 0 n (%)
Dyspepsia, all grades [2]: 2 (5) n (%)
Dyspepsia, grade 3/4 [2]: 0 n (%)
Fatigue, all grades [2]: 9 (24) n (%)
Fatigue, grade 3/4 [2]: 1 (3) n (%)
Headache, all grades [2]: 1 (3) n (%)
Headache, grade 3/4 [2]: 0 n (%)
Hypoalbuminemia, all grades [2]: 1 (3) n (%)
Hypoalbuminemia, grade 3/4 [2]: 0 n (%)
Lipase increased, all grades [2]: 3 (8) n (%)
Lipase increased, grade 3/4 [2]: 2 (5) n (%)
Localized edema, all grades [2]: 2 (5) n (%)
Localized edema, grade 3/4 [2]: 0 n (%)
Maculo‐papular rash, all grades [2]: 2 (5) n (%)
Maculo‐papular rash, grade 3/4 [2]: 0 n (%)
Myalgia, all grades [2]: 2 (5) n (%)
Myalgia, grade 3/4 [2]: 0 n (%)
Nausea, all grades [2]: 11 (29) n (%)
Nausea, grade 3/4 [2]: 1 (3) n (%)
Odynophagia, all grades [2]: 0 n (%)
Odynophagia, grade 3/4 [2]: 0 n (%)
Peripheral edema, all grades [2]: 10 (26) n (%)
Peripheral edema, grade 3/4 [2]: 0 n (%)
Pyrexia, all grades [2]: 0 n (%)
Pyrexia, grade 3/4 [2]: 0 n (%)
Stomatitis, all grades [2]: 1 (3) n (%)
Stomatitis, grade 3/4 [2]: 0 n (%)
Thrombocytopenia, all grades [2]: 2 (5) n (%)
Thrombocytopenia, grade 3/4 [2]: 1 (3) n (%)
Total protein decreased, all grades [2]: 0 n (%)
Total protein decreased, grade 3/4 [2]: 0 n (%)
Upper abdominal pain, all grades [2]: 0 n (%)
Upper abdominal pain, grade 3/4 [2]: 0 n (%)
Vomiting, all grades [2]: 7 (18) n (%)
Vomiting, grade 3/4 [2]: 1 (3) n (%)
ALT increased, all grades [3]: 1 (20) n (%)
ALT increased, grade 3/4 [3]: 0 n (%)
AST increased, all grades [3]: 1 (20) n (%)
Amylase increased, all grades [3]: 0 n (%)
Amylase increased, grade 3/4 [3]: 0 n (%)
Asthenia, all grades [3]: 1 (20) n (%)
Asthenia, grade 3/4 [3]: 0 n (%)
Blood bilirubin increased, all grades [3]: 0 n (%)
Blood bilirubin increased, grade 3/4 [3]: 0 n (%)
Blood creatinine increased, all grades [3]: 0 n (%)
Blood creatinine increased, grade 3/4 [3]: 0 n (%)
Constipation, all grades [3]: 1 (20) n (%)
Constipation, grade 3/4 [3]: 0 n (%)
Decreased appetite, all grades [3]: 0 n (%)
Decreased appetite, grade 3/4 [3]: 0 n (%)
Diarrhea, all grades [3]: 1 (20) n (%)
Diarrhea, grade 3/4 [3]: 0 n (%)
Dizziness, all grades [3]: 1 (20) n (%)
Dizziness, grade 3/4 [3]: 0 n (%)
Dyspepsia, all grades [3]: 0 n (%)
Dyspepsia, grade 3/4 [3]: 0 n (%)
Fatigue, all grades [3]: 1 (20) n (%)
Fatigue, grade 3/4 [3]: 0 n (%)
Headache, all grades [3]: 0 n (%)
Headache, grade 3/4 [3]: 0 n (%)
Hypoalbuminemia, all grades [3]: 2 (40) n (%)
Hypoalbuminemia, grade 3/4 [3]: 0 n (%)
Hypophagia, all grades [3]: 0 n (%)
Hypophagia, grade 3/4 [3]: 0 n (%)
Lipase increased, all grades [3]: 0 n (%)
Lipase increased, grade 3/4 [3]: 0 n (%)
Maculo‐papular rash, all grades [3]: 0 n (%)
Maculo‐papular rash, grade 3/4 [3]: 0 n (%)
Myalgia, all grades [3]: 0 n (%)
Myalgia, grade 3/4 [3]: 0 n (%)
Nausea, all grades [3]: 2 (40) n (%)
Nausea, grade 3/4 [3]: 0 n (%)
Odynophagia, all grades [3]: 1 (20) n (%)
Odynophagia, grade 3/4 [3]: 0 n (%)
Peripheral edema, all grades [3]: 2 (40) n (%)
Peripheral edema, grade 3/4 [3]: 0 n (%)
Pyrexia, all grades [3]: 0 n (%)
Pyrexia, grade 3/4 [3]: 0 n (%)
Stomatitis, all grades [3]: 1 (20) n (%)
Stomatitis, grade 3/4 [3]: 0 n (%)
Thrombocytopenia, all grades [3]: 0 n (%)
Thrombocytopenia, grade 3/4 [3]: 0 n (%)
Total protein decreased, all grades [3]: 0 n (%)
Total protein decreased, grade 3/4 [3]: 0 n (%)
Upper abdominal pain, all grades [3]: 1 (20) n (%)
Upper abdominal pain, grade 3/4 [3]: 0 n (%)
Vomiting, all grades [3]: 1 (20) n (%)
Vomiting, grade 3/4 [3]: 0 n (%)
ALT increased, all grades [4]: 1 (11) n (%)
ALT increased, grade 3/4 [4]: 1 (11) n (%)
AST increased, all grades [4]: 1 (11) n (%)
AST increased, grade 3/4 [4]: 1 (11) n (%)
Amylase increased, all grades [4]: 0 n (%)
Amylase increased, grade 3/4 [4]: 0 n (%)
Asthenia, all grades [4]: 1 (11) n (%)
Asthenia, grade 3/4 [4]: 0 n (%)
Blood bilirubin increased, all grades [4]: 0 n (%)
Blood bilirubin increased, grade 3/4 [4]: 0 n (%)
Blood creatinine increased, all grades [4]: 0 n (%)
Blood creatinine increased, grade 3/4 [4]: 0 n (%)
Constipation, all grades [4]: 0 n (%)
Constipation, grade 3/4 [4]: 0 n (%)
Decreased appetite, all grades [4]: 3 (33) n (%)
Decreased appetite, grade 3/4 [4]: 0 n (%)
Diarrhea, all grades [4]: 0 n (%)
Diarrhea, grade 3/4 [4]: 0 n (%)
Dizziness, all grades [4]: 0 n (%)
Dizziness, grade 3/4 [4]: 0 n (%)
Dyspepsia, all grades [4]: 0 n (%)
Dyspepsia, grade 3/4 [4]: 0 n (%)
Fatigue, all grades [4]: 3 (33) n (%)
Fatigue, grade 3/4 [4]: 1 (11) n (%)
Headache, all grades [4]: 1 (11) n (%)
Headache, grade 3/4 [4]: 0 n (%)
Hypoalbuminemia, all grades [4]: 0 n (%)
Hypoalbuminemia, grade 3/4 [4]: 0 n (%)
Hypophagia, all grades [4]: 0 n (%)
Hypophagia, grade 3/4 [4]: 0 n (%)
Lipase increased, all grades [4]: 0 n (%)
Lipase increased, grade 3/4 [4]: 0 n (%)
Maculo‐papular rash, all grades [4]: 1 (11) n (%)
Maculo‐papular rash, grade 3/4 [4]: 0 n (%)
Myalgia, all grades [4]: 0 n (%)
Myalgia, grade 3/4 [4]: 0 n (%)
Nausea, all grades [4]: 4 (44) n (%)
Nausea, grade 3/4 [4]: 0 n (%)
Odynophagia, all grades [4]: 0 n (%)
Odynophagia, grade 3/4 [4]: 0 n (%)
Peripheral edema, all grades [4]: 2 (22) n (%)
Peripheral edema, grade 3/4 [4]: 0 n (%)
Pyrexia, all grades [4]: 1 (11) n (%)
Pyrexia, grade 3/4 [4]: 0 n (%)
Stomatitis, all grades [4]: 0 n (%)
Stomatitis, grade 3/4 [4]: 0 n (%)
Thrombocytopenia, all grades [4]: 0 n (%)
Thrombocytopenia, grade 3/4 [4]: 0 n (%)
Total protein decreased, all grades [4]: 0 n (%)
Total protein decreased, grade 3/4 [4]: 0 n (%)
Upper abdominal pain, all grades [4]: 0 n (%)
Upper abdominal pain, grade 3/4 [4]: 0 n (%)
Vomiting, all grades [4]: 3 (33) n (%)
Vomiting, grade 3/4 [4]: 0 n (%)
ALT increased, all grades [5]: 1 (13) n (%)
ALT increased, grade 3/4 [5]: 1 (13) n (%)
AST increased, all grades [5]: 2 (25) n (%)
Amylase increased, all grades [5]: 0 n (%)
Amylase increased, grade 3/4 [5]: 0 n (%)
Asthenia, all grades [5]: 0 n (%)
Asthenia, grade 3/4 [5]: 0 n (%)
Blood bilirubin increased, all grades [5]: 1 (13) n (%)
Blood bilirubin increased, grade 3/4 [5]: 0 n (%)
Blood creatinine increased, all grades [5]: 0 n (%)
Blood creatinine increased, grade 3/4 [5]: 0 n (%)
Constipation, all grades [5]: 0 n (%)
Constipation, grade 3/4 [5]: 0 n (%)
Decreased appetite, all grades [5]: 3 (38) n (%)
Decreased appetite, grade 3/4 [5]: 0 n (%)
Diarrhea, all grades [5]: 2 (25) n (%)
Diarrhea, grade 3/4 [5]: 0 n (%)
Dizziness, all grades [5]: 0 n (%)
Dizziness, grade 3/4 [5]: 0 n (%)
Dyspepsia, all grades [5]: 1 (13) n (%)
Dyspepsia, grade 3/4 [5]: 0 n (%)
Fatigue, all grades [5]: 3 (38) n (%)
Fatigue, grade 3/4 [5]: 0 n (%)
Headache, all grades [5]: 0 n (%)
Headache, grade 3/4 [5]: 0 n (%)
Hypoalbuminemia, all grades [5]: 1 (13) n (%)
